Experimental findings from ChEMBL document CHEMBL1770092, “Novel N-chloroheterocyclic antimicrobials” (Bioorg Med Chem Lett, 2011) are described below.

Converted amounts (≈) assume the structure as drawn. Where only a bound is given, the exact number is not on record here.

In data set [1] the test system is Staphylococcus aureus. Kind of data set: Antibacterial activity against Staphylococcus aureus ATCC 29213 after 1 hr by modified CLSI M26-A method. Type of data set: functional. The following applies: ATCC 29213, 1 h. An outline of the steps:
(§1)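 Minimum bactericidal or fungicidal concentration (µg/mL) by modified CLSI M26-A: isotonic buffered saline at pH 4 replaces Mueller–Hinton broth because chlorine reacts with broth components, and exposure is shortened from 24 h at 35 °C to 1 h at room temperature.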

The subject of data set [2] is Candida albicans. The data set is described as follows: Antifungal activity against Candida albicans ATCC 10231 after 1 hr by modified CLSI M26-A method. The class given is functional. The following applies: ATCC 10231, 1 h. An outline of the steps: as §1
A short description of data set [3]: Stability of the compound assessed as half life in aqueous buffer at 40 degC.
Data set [4] concerns Escherichia coli. Kind of data set: Antibacterial activity against Escherichia coli ATCC 25922 after 1 hr by modified CLSI M26-A method. The class given is functional. Particulars: ATCC 25922, 1 h. An outline of the steps: as §1

`CC1(C)CS(=O)(=O)CC(C)(C)N1Cl`: the MBC in data set [1] stood at 1 µg/mL (≈ 4.43 µM); in data set [4] it was 2 µg/mL (≈ 8.86 µM). Moreover, in data set [2], the minimal fungicidal concentration (MFC) came to 128 µg/mL (≈ 567 µM). Moreover, the half-life in data set [3] was above 113 days.

Turning to `CC1(C)C(=O)N(CCS(=O)(=O)[O-])C(=O)N1Cl.[Na+]`, the minimal bactericidal concentration (MBC) in data set [1] and in data set [4] was 128 µg/mL each time. The molecule further showed a minimal fungicidal concentration (MFC) in data set [2] of 128 µg/mL. Moreover, in data set [3], the half-life is 65 days.

Regarding `CC1(C)C(=O)N(CCCS(=O)(=O)[O-])C(=O)N1Cl.[Na+]`, the MBC worked out at 32 µg/mL in data set [1] and 16 µg/mL in data set [4]. The same molecule showed an MFC in data set [2] above 256 µg/mL. Further, the half-life in data set [3] is above 14 days.

Take `CC1(C)C(=O)N(CCC[N+](C)(C)C)C(=O)N1Cl.[Cl-]`: the figures for the MBC in data set [1] and in data set [4] were above 128 µg/mL and 128 µg/mL, respectively. Further, in data set [2], the MFC was above 1020 µg/mL. Besides, the half-life in data set [3] is 4 days.

For the molecule `CC1(C)C(=O)N(CCCCC[N+](C)(C)C)C(=O)N1Cl.[Cl-]`, the minimal bactericidal concentration (MBC) in data set [1] and in data set [4] was 128 µg/mL each time. The molecule further registered an MFC in data set [2] above 1020 µg/mL. Besides, in data set [3], the half-life was 22 days.

As to `CC1(C)C(=O)N(CC[n+]2ccccc2)C(=O)N1Cl.[Cl-]`, the half-life in data set [3] is 4 days.

Regarding `CC1(C)C(=O)N(CCS(=O)(=O)CCCS(=O)(=O)[O-])C(=O)N1Cl.[Cs+]`, the minimum bactericidal concentration (MBC) is above 256 µg/mL in data set [1] and 256 µg/mL in data set [4]. In addition, the MFC in data set [2] is above 256 µg/mL. The half-life in data set [3] is above 7 days.

Consider `CN1C(=O)N(Cl)C(C)(C[N+](C)(C)C)C1=O.[Cl-]` (stereo not drawn), for which the MBC turned out to be 64 µg/mL in data set [1] and 16 µg/mL in data set [4]. Also, the MFC in data set [2] was above 256 µg/mL. Also, the half-life in data set [3] was 5 days.

Consider `CC1(C)C(=O)N(CCS(=O)(=O)[O-])CC(=O)N1Cl.[Na+]`, for which the MBC in data set [1] and in data set [4] was 128 µg/mL throughout. In addition, the MFC in data set [2] is above 256 µg/mL. Also, in data set [3], the half-life is 90 days.

Take `CC1(C)C(=O)N(CCO)CC(=O)N1Cl`: in data set [3], the half-life was below 1 days.

On to `CC1(C)CC(CCO)OC(=O)N1Cl` (stereo not drawn), for which the half-life in data set [3] is above 14 days.

On to `CC1(C)CN(CCS(=O)(=O)[O-])C(=O)N1Cl.[Na+]`, for which the values for the MBC in data set [1] and in data set [4] were 64 µg/mL and 32 µg/mL, respectively. For the same molecule, the minimum fungicidal concentration (MFC) in data set [2] was above 256 µg/mL. Further, in data set [3], the half-life is above 92 days.

For the molecule `CC1(C)CN(CCS(=O)(=O)CCCS(=O)(=O)[O-])C(=O)N1Cl.[Cs+]`, the MBC in data set [1] is 32 µg/mL; in data set [4] it was 64 µg/mL. Moreover, the half-life in data set [3] is above 112 days.

Regarding `CC(=O)[O-].CC1(C)CN(CC[N+](C)(C)C)C(=O)N1Cl`, the MBC was 128 µg/mL in data set [1] and 512 µg/mL in data set [4]. Also, in data set [3], the half-life was 126 days.

Consider `CN1CC(C)(CO)N(Cl)C1=O` (stereo not drawn), for which the minimal bactericidal concentration (MBC) in data set [1] and in data set [4] was 16 µg/mL (≈ 89.6 µM) each time. The molecule further came in with an MFC in data set [2] of 8 µg/mL (≈ 44.8 µM). For the same molecule, in data set [3], the half-life was above 58 days.

Consider `CC1(C)CC([N+](C)(C)C)CC(C)(C)N1Cl.[Cl-]`, for which the MBC in data set [1] is 8 µg/mL; in data set [4], 16 µg/mL. Further, in data set [2], the minimum fungicidal concentration (MFC) amounted to 256 µg/mL. In addition, the half-life in data set [3] was 28 days.

`CC1(C)CC(O)CC(C)(C)N1Cl`: the MBC stood at 4 µg/mL (≈ 20.9 µM) in data set [1] and 1 µg/mL (≈ 5.22 µM) in data set [4]. Further, the MFC in data set [2] is 32 µg/mL (≈ 167 µM). The half-life in data set [3] is 32 days.

For `CC1(C)CC(=O)CC(C)(C)N1Cl`, the MBC in data set [1] came to 2 µg/mL (≈ 10.5 µM); in data set [4], 1 µg/mL (≈ 5.27 µM). In data set [2], the minimum fungicidal concentration (MFC) amounted to 32 µg/mL (≈ 169 µM). Also, the half-life in data set [3] is below 1 days.

Consider `CC1(C)CN(CCO)C(=O)C(C)(C)N1Cl`, for which the minimal bactericidal concentration (MBC) in data set [1] is 2 µg/mL (≈ 8.52 µM); in data set [4], 1 µg/mL (≈ 4.26 µM). In data set [2], this molecule displayed an MFC of 8 µg/mL (≈ 34.1 µM).

On to `CC1(C)C(=O)N(CCS(=O)(=O)[O-])C(=O)C(C)(C)N1Cl.[Na+]`, for which the MBC in data set [1] and in data set [4] was 128 µg/mL in each case. Further, the MFC in data set [2] is above 256 µg/mL. Moreover, in data set [3], the half-life was 90 days.

As to `CC1(C)C(=O)N(CCCCO)C(C)(C)N1Cl`, the MBC in data set [1] and in data set [4] was 2 µg/mL (≈ 8.04 µM) in each case. In data set [2], this molecule had a minimum fungicidal concentration (MFC) of 256 µg/mL (≈ 1030 µM). In data set [3], the half-life is above 92 days.

Turning to `CC1(C)C(=O)N(CCCS(=O)(=O)[O-])C(C)(C)N1Cl.[Na+]`, the MBC worked out at 16 µg/mL in data set [1] and 4 µg/mL in data set [4]. Moreover, the minimum fungicidal concentration (MFC) in data set [2] was found to be 16 µg/mL. The half-life in data set [3] is above 249 days.

`CC1(C)C(=O)N(CCCCS(=O)(=O)[O-])C(C)(C)N1Cl.[Na+]`: the figures for the MBC in data set [1] and in data set [4] were 8 µg/mL and 16 µg/mL, respectively. The molecule also displayed an MFC in data set [2] of 32 µg/mL. Besides, the half-life in data set [3] is above 84 days.

For the molecule `CC1(C)C(=O)N(CCC[N+](C)(C)C)C(C)(C)N1Cl.[Cl-]`, the minimal bactericidal concentration (MBC) in data set [1] stood at 2 µg/mL; in data set [4], 4 µg/mL. For the same molecule, in data set [2], the MFC was found to be 32 µg/mL. Moreover, in data set [3], the half-life was 111 days.

On to `CC1(C)C(=O)N(CCCCC[N+](C)(C)C)C(C)(C)N1Cl.[Cl-]`, for which the MBC in data set [1] and in data set [4] was 2 µg/mL in each case. For the same molecule, the minimal fungicidal concentration (MFC) in data set [2] was found to be 16 µg/mL. Also, the half-life in data set [3] was above 160 days.

Usually MBC stands for the lowest tested concentration that kills the bacteria rather than only halting them. One may read the MFC as the smallest concentration meeting the test's criterion for killing the fungus. Broadly, the half-life is how long it takes for the measured level to halve.
